Screening results deposited in PubChem by Broad Institute.
Pf Dd2 inh = P. falciparum Dd2 growth inhibitors, primary screen, SYBR Green fluorescence, single dose replicates; 72 h; active compounds read low; activity change, % at 10 µM; 94,000 compounds, 2.3% hits; in the data active = activity change below about -80%; inconclusive = no clear call, values can overlap the other calls
T cruzi growth-1 = T. cruzi intracellular proliferation inhibitors, primary screen, cell-based, beta-gal Tulahuen parasites, NIH3T3 host, luminescence; T. cruzi beta-gal in NIH3T3, GalScreen luminescence, 90 h; inhibition, % at 8.34 µM; 77,000 compounds, 5.9% hits;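 active = mean inhibition above about 93%, with at least 55% of replicates each passing it, limit read from the data, passing the limit was not always enough; inconclusive = only one of those two conditions holds; inactive = neither condition holds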
GASC1 inh = inhibitors of GASC-1 (KDM4C) histone demethylase, primary screen, biochemical, single concentration HTS; AID 720574, 2013; Lysine-specific demethylase 4C (Homo sapiens), Q9H3R0; inhibition, % at 12.5 µM; GST-KDM4C 2-372, H3K9me3 peptide, LANCE TR-FRET; 96,000 compounds, 0.15% hits;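 active = mean replicate inhibition above about 25%, with at least 55% of replicates also reaching it, limit read from the data, passing the limit was not always enough; inconclusive = only one of those two conditions met; inactive = neither condition met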
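System: N-terminal GST-fused human GASC-1 (KDM4C) fragment, residues 2-372; amount: enzyme final amount 10 nM; incubation: reaction 30 min RT, detection step 1 h RT; medium: HEPES buffer, pH 7.5, plus ascorbate; technique: LANCE TR-FRET, Eu antibody, ULight-streptavidin, EDTA, ex 340 nm, em 618/671 nm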
IDH1 R132H inh = inhibitors of IDH1 R132H reductase, primary screen, biochemical, plate reader, single point; diaphorase/resazurin fluorescence, 60 min; inhibition, % at 10 µM; 70,000 compounds, 0.18% hits; AID 624101, 2012; in the data active = inhibition above about 34%; inconclusive = no clear call, values can overlap the other calls; inactive = below about 11%;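 note: 0% = DMSO and 100% = no enzyme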
Target sequence (O75874 whole entry R132H): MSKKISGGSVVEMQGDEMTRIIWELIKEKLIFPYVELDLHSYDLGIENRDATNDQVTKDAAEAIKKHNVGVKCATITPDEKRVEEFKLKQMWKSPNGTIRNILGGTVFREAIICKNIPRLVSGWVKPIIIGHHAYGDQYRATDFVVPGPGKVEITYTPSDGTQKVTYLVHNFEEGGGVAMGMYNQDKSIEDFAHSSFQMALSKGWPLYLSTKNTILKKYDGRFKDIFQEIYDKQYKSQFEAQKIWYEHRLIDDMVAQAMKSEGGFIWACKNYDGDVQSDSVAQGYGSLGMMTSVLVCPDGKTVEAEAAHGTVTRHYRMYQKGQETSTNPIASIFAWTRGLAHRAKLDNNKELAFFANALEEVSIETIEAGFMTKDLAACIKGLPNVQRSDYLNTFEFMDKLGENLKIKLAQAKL
T cruzi growth-2 = T. cruzi intracellular proliferation inhibitors, confirmation, cell-based, NIH3T3 host, beta-gal parasite, luminescence, cherry-pick; shares compounds with T cruzi growth-1; T. cruzi beta-gal in NIH3T3, GalScreen luminescence, 90 h; inhibition, % at 8.35 µM; 5,600 compounds, 72% hits; AID 651739, 2012;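 active = mean replicate inhibition above about 95% and at least 55% of replicates individually reaching it, limit read from the data; inconclusive = only one of the two criteria is met; inactive = neither criterion is met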
T cruzi growth-3 = inhibitors of intracellular T. cruzi replication, confirmation, NIH3T3 host cells, beta-gal parasites, cherry-pick, set 2 | inhibition, % at 2.09 µM | 5,600 compounds, 21% hits | shares compounds with T cruzi growth-1 | T. cruzi beta-gal in NIH3T3, GalScreen luminescence, 90 h;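 active = mean inhibition above about 95%, with at least 55% of replicates also reaching it, limit read from the data; inconclusive = meets just one of the two conditions; inactive = meets neither condition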;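 note: plate controls were neutral control median for no effect and positive control median for full effect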
3T3 cytotox = cytotoxicity in mouse NIH/3T3 fibroblasts, confirmation, cytotoxicity control for T. cruzi proliferation inhibitor project, cell-based, cherry-pick, single point; NIH/3T3 viability, CellTiter-Glo ATP luminescence, 90 h; shares compounds with T cruzi growth-1; cytotoxicity (signal decrease), % at 8.35 µM; AID 651742, 2012; 5,600 compounds, 14% hits;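 active = mean signal decrease across replicates above about 35% based on untreated-well scatter, with enough replicates individually passing, limit read from the data; inconclusive = no rule stated though some were filed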;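 note: 0% = median of neutral control wells and 100% = median of positive control wells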
NIH3T3 tox 2 = NIH/3T3 fibroblast cytotoxicity, confirmation, cytotoxicity control, cell-based, cherry-pick, single point, set 2 | 5,600 compounds, 56% hits | NIH/3T3 viability, CellTiter-Glo ATP luminescence, 90 h | shares compounds with T cruzi growth-1 | AID 651744, 2012 | inhibition, % at 24.9 µM;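 active = mean loss of cell viability signal at or above a set limit, and enough replicates individually reaching it; inconclusive = meets only the mean limit or only the replicate share; inactive = meets neither condition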;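 note: 0% = median of neutral control wells and 100% = median of positive control wells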
Active calls of the source: *. An excerpt weighted towards active compounds, which were near 5.8% of everything screened.

For C[C@H]1CN([C@@H](C)CO)C(=O)c2cccc(NC(=O)Nc3ccc(F)cc3)c2O[C@H]1CN(C)Cc1ccc(-c2ccccc2)cc1 the results were Pf Dd2 inh -1.5, T cruzi growth-1 inconclusive, GASC1 inh -1.2 and IDH1 R132H inh 1.8.
C[C@H](CO)N1C[C@H](C)[C@H](CN(C)C(=O)c2ccccc2F)Oc2ncc(C#Cc3ccccc3)cc2C1=O was read as Pf Dd2 inh -60.3, T cruzi growth-1 -19.0 and GASC1 inh 1.2.
For C[C@H](CO)N1C[C@H](C)[C@H](CN(C)C(=O)Nc2cccc(F)c2)Oc2cc(/C=C/c3ccccc3)ccc2S1(=O)=O the results were Pf Dd2 inh -75.6, T cruzi growth-1 123.6*, GASC1 inh -1.4, IDH1 R132H inh 1.8, T cruzi growth-2 104.8*, T cruzi growth-3 111.4*, 3T3 cytotox 39.3* and NIH3T3 tox 2 36.8*.
`COc1ccc(NC(=O)Nc2ccc3c(c2)C(=O)N([C@H](C)CO)C[C@H](C)[C@H](CN(C)S(=O)(=O)c2cccs2)OCCCC[C@@H](C)O3)cc1` gave Pf Dd2 inh -57.8, T cruzi growth-1 -21.5, GASC1 inh -2.6 and IDH1 R132H inh -2.8.
C[C@@H]1CCCCO[C@@H](CN(C)Cc2ccccc2)[C@H](C)CN([C@H](C)CO)C(=O)c2cc(NS(=O)(=O)c3ccc(Cl)cc3)ccc2O1 was read as Pf Dd2 inh -26.0, T cruzi growth-1 90.0 and GASC1 inh -1.1.
`Cc1noc(C)c1S(=O)(=O)Nc1cccc2c1O[C@H](CN(C)Cc1ccc(-c3ccccc3)cc1)[C@H](C)CN([C@H](C)CO)C2=O` gave Pf Dd2 inh -48.1, T cruzi growth-1 108.1*, GASC1 inh 0.4, IDH1 R132H inh 10.5, T cruzi growth-2 53.6, T cruzi growth-3 29.1, 3T3 cytotox -13.7 and NIH3T3 tox 2 2.4.
OC[C@H]1Nc2ccc(-c3cccc(F)c3)cc2[C@@H]2[C@H]1CCN2Cc1ccc(F)cc1 was read as Pf Dd2 inh -89.6*, T cruzi growth-1 111.0*, GASC1 inh -1.1, T cruzi growth-2 inconclusive, T cruzi growth-3 111.8*, 3T3 cytotox 51.1* and NIH3T3 tox 2 105.1*.
CN(C)CC#Cc1ccc([C@H]2[C@@H](CO)N3CCCCN(C(=O)Nc4ccc(F)cc4)C[C@H]23)cc1 was read as Pf Dd2 inh -47.1, T cruzi growth-1 52.8 and GASC1 inh 2.4.
`CCc1cnc(N2[C@H](C#N)[C@@H](c3ccccc3)[C@H]2CO)s1` gave Pf Dd2 inh 20.5, T cruzi growth-1 6.5 and GASC1 inh -1.1.
C[C@@H]1CN([C@@H](C)CO)C(=O)c2cccc(NC(=O)Nc3ccc(F)cc3)c2O[C@H]1CN(C)Cc1ccc(Oc2ccccc2)cc1 was read as Pf Dd2 inh -1.9, T cruzi growth-1 inconclusive, GASC1 inh -2.6, IDH1 R132H inh 3.1, T cruzi growth-2 96.1*, T cruzi growth-3 93.8, 3T3 cytotox -4.3 and NIH3T3 tox 2 54.7*.
C[C@@H]1CCCCO[C@@H](CN(C)Cc2ccc(Cl)c(Cl)c2)[C@@H](C)CN([C@@H](C)CO)C(=O)c2cc(NC(=O)Nc3ccc(F)cc3)ccc2O1 was read as Pf Dd2 inh -52.0, T cruzi growth-1 108.6*, GASC1 inh 0.5, T cruzi growth-2 inconclusive, T cruzi growth-3 109.3*, 3T3 cytotox 3.8 and NIH3T3 tox 2 27.1.
`C[C@@H]1CN([C@@H](C)CO)S(=O)(=O)c2ccc(C#Cc3cccc(F)c3)cc2O[C@H]1CN(C)C(=O)NC1CCCCC1` gave Pf Dd2 inh -29.5, GASC1 inh -1.1 and IDH1 R132H inh 4.6.
Screening C[C@H](CO)N1C[C@H](C)[C@@H](CN(C)C(=O)Nc2ccc(C(F)(F)F)cc2)Oc2c(NC(=O)c3nc4ccccc4s3)cccc2C1=O returned Pf Dd2 inh -34.9, T cruzi growth-1 91.5*, GASC1 inh 0.1, IDH1 R132H inh 1.4, T cruzi growth-2 87.6, T cruzi growth-3 69.8, 3T3 cytotox 31.7 and NIH3T3 tox 2 64.0*.
`CN1C(=O)c2cc(NS(=O)(=O)c3ccc(Cl)cc3)ccc2OC[C@H]2O[C@@H](CC(=O)N3CCc4ccccc4C3)CC[C@@H]21` gave Pf Dd2 inh -26.7, T cruzi growth-1 113.4*, GASC1 inh 0.4, T cruzi growth-2 103.8*, T cruzi growth-3 27.6, 3T3 cytotox 21.2 and NIH3T3 tox 2 70.9*.
For Cc1ccc(S(=O)(=O)Nc2ccc3c(c2)C(=O)N([C@H](C)CO)C[C@@H](C)[C@H](CN(C)S(=O)(=O)c2c(C)noc2C)OCCCC[C@@H](C)O3)cc1 the results were Pf Dd2 inh -47.1, T cruzi growth-1 inconclusive, GASC1 inh -0.3, IDH1 R132H inh -5.9, T cruzi growth-2 112.4*, T cruzi growth-3 40.3, 3T3 cytotox 11.5 and NIH3T3 tox 2 -16.2.
O=C(c1ccc(F)cc1)N1CCCCN2[C@@H](CO)[C@@H](c3ccc(/C=C/c4ccccc4)cc3)[C@@H]2C1 was read as Pf Dd2 inh -56.5, T cruzi growth-1 112.4*, GASC1 inh -0.7, T cruzi growth-2 98.0*, T cruzi growth-3 62.6, 3T3 cytotox 87.6* and NIH3T3 tox 2 103.8*.
OC[C@H]1[C@H](c2ccc(C#CC3(O)CCCC3)cc2)[C@@H]2CN(Cc3cncnc3)CCCCN12 was read as Pf Dd2 inh -12.5, T cruzi growth-1 97.6*, GASC1 inh 2.2, T cruzi growth-2 82.3, T cruzi growth-3 39.9, 3T3 cytotox 4.3 and NIH3T3 tox 2 -1.5.
For C[C@@H]1CN([C@@H](C)CO)C(=O)Cc2cc(NS(C)(=O)=O)ccc2O[C@@H]1CN(C)Cc1ccccc1 the results were Pf Dd2 inh -8.2, T cruzi growth-1 15.7, GASC1 inh 1.1 and IDH1 R132H inh 0.7.
Screening Cc1ccccc1-c1ccc2c(c1)O[C@H](CN(C)C(=O)Nc1ccccc1)[C@@H](C)CN([C@H](C)CO)S2(=O)=O returned Pf Dd2 inh -25.5, T cruzi growth-1 inconclusive, GASC1 inh -1.0, IDH1 R132H inh -0.3, T cruzi growth-2 78.8, T cruzi growth-3 -9.4, 3T3 cytotox 17.6 and NIH3T3 tox 2 28.0*.
`COCC#Cc1ccc2c(c1)O[C@@H](CN(C)Cc1ccncc1)[C@H](C)CN([C@H](C)CO)S2(=O)=O` gave Pf Dd2 inh -4.1, T cruzi growth-1 109.2*, GASC1 inh 5.6, IDH1 R132H inh -2.6, T cruzi growth-2 99.9*, T cruzi growth-3 91.4, 3T3 cytotox 11.5 and NIH3T3 tox 2 63.0*.
